Measured values as given in ChEMBL document CHEMBL3421610, “Antimalarial activity of 4-amidinoquinoline and 10-amidinobenzonaphthyridine derivatives” (J Med Chem, 2015).
Converted amounts (≈) assume the structure as drawn. The source made the active and inactive calls. No cut-off for these calls is given here.

Target: hERG (KCNH2) (Homo sapiens, UniProt Q12809)
Test: Inhibition of human ERG expressed in CHL cells assessed as tail current at 10 uM after 7 mins by patch clamp assay relative to control
Format: cell-based
Conditions: CHL cells expressing human ERG

Chain of hERG (KCNH2) (Q12809 whole entry): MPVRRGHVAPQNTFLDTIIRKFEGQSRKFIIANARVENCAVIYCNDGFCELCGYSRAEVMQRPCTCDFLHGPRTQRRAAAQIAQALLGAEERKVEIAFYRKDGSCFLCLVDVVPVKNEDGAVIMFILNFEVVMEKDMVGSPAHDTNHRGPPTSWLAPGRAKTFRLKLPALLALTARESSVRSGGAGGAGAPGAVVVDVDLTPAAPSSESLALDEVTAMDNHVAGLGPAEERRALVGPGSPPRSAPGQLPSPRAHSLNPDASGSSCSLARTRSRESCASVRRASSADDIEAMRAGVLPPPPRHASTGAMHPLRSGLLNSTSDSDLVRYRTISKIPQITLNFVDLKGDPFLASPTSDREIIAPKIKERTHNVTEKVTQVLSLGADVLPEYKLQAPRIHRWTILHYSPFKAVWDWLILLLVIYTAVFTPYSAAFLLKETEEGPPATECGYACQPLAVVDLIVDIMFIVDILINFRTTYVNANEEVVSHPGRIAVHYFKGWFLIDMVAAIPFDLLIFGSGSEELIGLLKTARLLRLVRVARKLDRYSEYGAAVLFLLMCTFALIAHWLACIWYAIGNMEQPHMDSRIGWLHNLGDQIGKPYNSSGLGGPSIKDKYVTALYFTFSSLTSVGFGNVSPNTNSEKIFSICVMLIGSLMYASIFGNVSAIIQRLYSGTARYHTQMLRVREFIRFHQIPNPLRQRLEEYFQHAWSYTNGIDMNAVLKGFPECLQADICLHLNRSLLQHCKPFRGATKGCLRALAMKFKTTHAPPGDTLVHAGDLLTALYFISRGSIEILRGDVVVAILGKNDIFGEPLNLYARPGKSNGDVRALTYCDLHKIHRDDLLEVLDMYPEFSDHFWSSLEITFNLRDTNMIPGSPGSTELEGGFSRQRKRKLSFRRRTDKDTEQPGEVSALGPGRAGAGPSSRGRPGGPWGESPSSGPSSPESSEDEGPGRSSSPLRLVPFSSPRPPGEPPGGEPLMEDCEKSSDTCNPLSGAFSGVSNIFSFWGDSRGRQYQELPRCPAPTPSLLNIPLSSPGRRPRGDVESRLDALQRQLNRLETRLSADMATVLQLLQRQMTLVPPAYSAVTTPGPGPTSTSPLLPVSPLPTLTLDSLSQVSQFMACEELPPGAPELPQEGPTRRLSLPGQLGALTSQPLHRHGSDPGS

Compound	inhibition at 7 min, 10 µM [%]
COc1ccc2nc3cc(Cl)ccc3c(N/C(=N/CCCN(C)C)c3ccccc3)c2n1	48.9
CC(C)/C(=N/c1ccnc2cc(Cl)ccc12)NCCCCN1CCCCC1	33
COc1ccc2nc3cc(Cl)ccc3c(N/C(=N/CCCN3CCCCC3)c3ccccc3)c2n1	80
COc1ccc2nc3cc(Cl)ccc3c(N/C(C)=N/CCCN3CCCCC3)c2n1	94.5

Tested on: not listed separately
Test: Half life in human liver microsomes at 1 uM by LC/MS analysis
Format: ADME
Conditions: not given
Outline: (§1)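 Compound at 1 µM final, diluted from […], with 0.5 mg/mL pooled human or mouse liver microsomes, NADP, MgCl2 and 0.1 M PBS pH 7.4. Reaction started with 1 U/mL G6PD and shaken at 37 °C. Aliquots quenched in cold acetonitrile at 0, 10, 20, 30 and 60 min and quantified by LC/MS. Half-life from log plot of total ion chromatogram area remaining.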

Compound	half-life at 1 µM [min]
COc1ccc2nc3cc(Cl)ccc3c(N/C(=N/CCCN(C)C)c3ccccc3)c2n1	18
CC(C)/C(=N/c1ccnc2cc(Cl)ccc12)NCCCCN1CCCCC1	29
COc1ccc2nc3cc(Cl)ccc3c(N/C(=N/CCCN3CCCCC3)c3ccccc3)c2n1	9
COc1ccc2nc3cc(Cl)ccc3c(N/C(C)=N/CCCN3CCCCC3)c2n1	14

Tested on: Plasmodium falciparum
Test: Antimalarial activity against chloroquine-resistant Plasmodium falciparum W2 assessed as growth inhibition after 18 hrs by [3H]-hypoxanthine uptake assay
Format: functional, organism-based
Conditions: not given
Outline: (§2)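 P. falciparum clones D6, W2 and TM91C235; modified semiautomated microdilution. Compounds in DMSO, diluted in RPMI 1640 with 10% human plasma, tested over (1.56-100) x 10^-9 M; final DMSO 0.25-0.5%. Inoculum 0.5% parasitemia, 1% hematocrit. 24 h incubation, then [3H]-hypoxanthine added, further 18 h. Harvested and read by scintillation counting; IC50 by nonlinear regression.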

Compound	IC50 [nM]
COc1ccc2nc3cc(Cl)ccc3c(N/C(=N/CCCN(C)C)c3ccccc3)c2n1	1.98
CC(C)/C(=N/c1ccnc2cc(Cl)ccc12)NCCCCN1CCCCC1	18.6
COc1ccc2nc3cc(Cl)ccc3c(N/C(=N/CCCN3CCCCC3)c3ccccc3)c2n1	3.3
COc1ccc2nc3cc(Cl)ccc3c(N/C(C)=N/CCCN3CCCCC3)c2n1	24.9

Tested on: Mus musculus
Test: Toxicity in mouse infected with erythrocytic stage of chloroquine resistant Plasmodium berghei ANKA up to 160 mg/kg, po qd administered on day 3, 4 and 5 post infection measured over 30 days
Format: organism-based, Erythrocyte
Parameters: dose 160 mg/kg, route oral
Conditions: in vivo, 720 h
Outline: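 Male mice of 16-20 g infected intraperitoneally with CQ-resistant P. berghei ANKA (5 x 10^6 infected erythrocytes). Oral dosing once daily on days 3-5, five mice per group. Animals followed for 30 days by blood films; mice losing >20% body weight sacrificed.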

Compound	Activity
COc1ccc2nc3cc(Cl)ccc3c(N/C(=N/CCCN(C)C)c3ccccc3)c2n1	Non-toxic
CC(C)/C(=N/c1ccnc2cc(Cl)ccc12)NCCCCN1CCCCC1	Non-toxic
COc1ccc2nc3cc(Cl)ccc3c(N/C(=N/CCCN3CCCCC3)c3ccccc3)c2n1	Non-toxic
COc1ccc2nc3cc(Cl)ccc3c(N/C(C)=N/CCCN3CCCCC3)c2n1	Non-toxic

Tested on: Plasmodium falciparum
Test: Antimalarial activity against chloroquine-sensitive Plasmodium falciparum D6 assessed as growth inhibition after 18 hrs by [3H]-hypoxanthine uptake assay
Format: functional, organism-based
Conditions: not given
Outline: as §2

Compound	IC50 [nM]
COc1ccc2nc3cc(Cl)ccc3c(N/C(=N/CCCN(C)C)c3ccccc3)c2n1	1.8
CC(C)/C(=N/c1ccnc2cc(Cl)ccc12)NCCCCN1CCCCC1	7.5
COc1ccc2nc3cc(Cl)ccc3c(N/C(=N/CCCN3CCCCC3)c3ccccc3)c2n1	5.1
COc1ccc2nc3cc(Cl)ccc3c(N/C(C)=N/CCCN3CCCCC3)c2n1	8

Tested on: HepG2
Test: Cytotoxicity against human HepG2 cells after 48 hrs by MTT assay
Format: cell-based
Conditions: HepG2, 48 h
Outline: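 HepG2 cells in supplemented MEM, plated at 9570 cells/well in 384-well format and incubated overnight at 37 °C, 5% CO2. Twelve duplicate 1.6-fold dilutions, 57–10,000 ng/ml, incubated 48 h. MTT added for 1 h at room temperature in the dark, formazan dissolved in acidified isopropanol, absorbance read. IC50 by sigmoidal variable-slope nonlinear regression; tryptanthrin control.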

Compound	IC50 [µg/mL]
COc1ccc2nc3cc(Cl)ccc3c(N/C(=N/CCCN(C)C)c3ccccc3)c2n1	5.78 (≈ 12.9 µM)
CC(C)/C(=N/c1ccnc2cc(Cl)ccc12)NCCCCN1CCCCC1	5.71 (≈ 14.8 µM)
COc1ccc2nc3cc(Cl)ccc3c(N/C(=N/CCCN3CCCCC3)c3ccccc3)c2n1	2.56 (≈ 5.25 µM)
COc1ccc2nc3cc(Cl)ccc3c(N/C(C)=N/CCCN3CCCCC3)c2n1	2.81 (≈ 6.59 µM)

Tested on: Plasmodium berghei
Test: Antimalarial activity against erythrocytic stage of chloroquine resistant Plasmodium berghei ANKA infected in mouse assessed as cure rate at 120 mg/kg, po qd administered on day 3, 4 and 5 post infection measured 3 times per week for 30 days, starting from day 3 by Thompson test
Format: functional, organism-based
Parameters: dose 120 mg/kg
Conditions: not given
Outline: (§3)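 Male mice of 16-20 g inoculated intraperitoneally with 5 x 10^6 erythrocytes infected with CQ-resistant P. berghei ANKA. Drug given orally as a suspension once daily on days 3, 4 and 5 post-infection, five mice per dose. Blood films from day 3, three times weekly for 30 days. Cure means parasite-negative on day 30 or surviving 30 days. Mice losing >20% body weight sacrificed.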

Compound	Activity
COc1ccc2nc3cc(Cl)ccc3c(N/C(=N/CCCN(C)C)c3ccccc3)c2n1	Active
CC(C)/C(=N/c1ccnc2cc(Cl)ccc12)NCCCCN1CCCCC1	Active
COc1ccc2nc3cc(Cl)ccc3c(N/C(=N/CCCN3CCCCC3)c3ccccc3)c2n1	Active
COc1ccc2nc3cc(Cl)ccc3c(N/C(C)=N/CCCN3CCCCC3)c2n1	Active

Tested on: Plasmodium berghei
Test: Antimalarial activity against erythrocytic stage of chloroquine resistant Plasmodium berghei ANKA infected in mouse assessed as cure rate at 60 mg/kg, po qd administered on day 3, 4 and 5 post infection measured 3 times per week for 30 days, starting from day 3 by Thompson test
Format: functional, organism-based
Parameters: dose 60 mg/kg
Conditions: not given
Outline: as §3

Compound	Activity
COc1ccc2nc3cc(Cl)ccc3c(N/C(=N/CCCN(C)C)c3ccccc3)c2n1	Active

Tested on: Plasmodium falciparum
Test: Antimalarial activity against chloroquine-resistant Plasmodium falciparum C235 assessed as growth inhibition after 18 hrs by [3H]-hypoxanthine uptake assay
Format: functional, organism-based
Conditions: not given
Outline: as §2

Compound	IC50 [nM]
COc1ccc2nc3cc(Cl)ccc3c(N/C(=N/CCCN(C)C)c3ccccc3)c2n1	1.7
CC(C)/C(=N/c1ccnc2cc(Cl)ccc12)NCCCCN1CCCCC1	12
COc1ccc2nc3cc(Cl)ccc3c(N/C(=N/CCCN3CCCCC3)c3ccccc3)c2n1	4.3
COc1ccc2nc3cc(Cl)ccc3c(N/C(C)=N/CCCN3CCCCC3)c2n1	13.1

Tested on: not listed separately
Test: Half life in mouse liver microsomes at 1 uM by LC/MS analysis
Format: ADME
Conditions: not given
Outline: as §1

Compound	half-life at 1 µM [min]
COc1ccc2nc3cc(Cl)ccc3c(N/C(=N/CCCN(C)C)c3ccccc3)c2n1	44
CC(C)/C(=N/c1ccnc2cc(Cl)ccc12)NCCCCN1CCCCC1	31
COc1ccc2nc3cc(Cl)ccc3c(N/C(=N/CCCN3CCCCC3)c3ccccc3)c2n1	12
COc1ccc2nc3cc(Cl)ccc3c(N/C(C)=N/CCCN3CCCCC3)c2n1	15
